Data reported in ChEMBL document CHEMBL4813968, “Synthesis and evaluation of 3'-fluorinated 7-deazapurine nucleosides as antikinetoplastid agents” (Eur J Med Chem, 2021).

Assays:
Leishmania infantum = assay: Antileishmanial activity against Leishmania infantum MHOM/MA(BE)/67 infected in mouse primary peritoneal macrophages treated 2 hrs post-infection and incubated for 5 days by Giemsa staining based microscopic analysis; format: functional, organism-based; conditions: MHOM/MA(BE)/67, Peritoneal macrophage
Procedure, shortened: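 Peritoneal macrophages from mice, harvested 2 days after 2% potato starch stimulation, infected after 48 h with L. infantum in supplemented RPMI-1640 with 5% FCS. Compounds were added 2 h post-infection as a 10-point 4-fold dilution series, final DMSO <1%, and incubated 5 days at 37 °C, 5% CO₂. Amastigotes per macrophage were counted after 10% Giemsa staining, and IC₅₀ was taken from % reduction versus untreated-infected controls.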

MRC5 = assay: Cytotoxicity against human MRC5 cells assessed as reduction in cell viability after 3 days by resazurin dye based fluorimetric analysis; conditions: MRC5, 72 h
Procedure, shortened: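 MRC-5_SV2 cells, 1.5×10⁵ cells/mL in MEM with Earl's salts, L-glutamine, NaHCO₃ and 5% inactivated FCS, were exposed 3 days at 37 °C, 5% CO₂ to a 10-point 4-fold dilution series, final DMSO <1%. Resazurin was added for 4 h, fluorescence read at ex 550/em 590 nm, and IC₅₀ derived versus untreated and medium controls.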

Trypanosoma cruzi = assay: Antitrypanosomal activity against Trypanosoma cruzi Tulahuen CL2 infected in human MRC5 cells assessed as inhibition of parasite growth incubated for 7 days by chlorophenol red-fl-D-galactopyranoside based spectrophotometric analysis; format: functional, organism-based; conditions: Tulahuen CL2, MRC5, 168 h
Procedure, shortened: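 T. cruzi Tulahuen CL2 β-galactosidase strain was maintained on MRC-5_SV2 cells. Wells held 4×10³ cells plus 4×10⁴ parasites with a 10-point 4-fold compound series, final DMSO <1%. After 7 days at 37 °C, 5% CO₂, substrate was added and absorbance read at 540 nm after 4 h at 37 °C. IC₅₀ was taken from % reduction versus infected and uninfected controls.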

Macrophage = assay: Cytotoxicity against mouse primary macrophage cells assessed as reduction in cell viability; format: cell-based
Procedure, shortened: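 Macrophage toxicity was scored microscopically within the L. infantum assays, using cell detachment, lysis and granulation. At least 500 cells over adjacent fields were scored semi-quantitatively, and CC₅₀ was taken from % reduction in normal cells versus untreated controls.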

[1] = test system: Trypanosoma brucei brucei; assay: Antitrypanosomal activity against Trypanosoma brucei brucei assessed as parasite growth inhibition; format: functional, organism-based
[2] = test system: Trypanosoma brucei rhodesiense; assay: Antitrypanosomal activity against Trypanosoma brucei rhodesiense assessed as parasite growth inhibition; format: functional, organism-based
[3] = Selectivity index, ratio of EC50 for cytotoxicity against human MRC5 cells to EC50 for antitrypanosomal activity against Trypanosoma cruzi Tulahuen CL2 infected in human MRC5 cells; format: toxicity, cell-based; conditions: read-out: Ratio EC50
Procedure, shortened: (§1)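 Selectivity index is the MRC-5 EC₅₀ divided by the parasite EC₅₀.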

[4] = Selectivity index, ratio of EC50 for cytotoxicity against mouse primary macrophage to EC50 for antileishmanial activity against Leishmania infantum MHOM/MA(BE)/67 infected in mouse primary peritoneal macrophages; format: toxicity; conditions: read-out: Ratio EC50
[5] = Selectivity index, ratio of EC50 for human MRC5 cells to EC50 for antitrypanosomal activity against Trypanosoma brucei brucei; format: toxicity; conditions: read-out: Ratio EC50; procedure, shortened: as §1
[6] = Selectivity index, ratio of EC50 for human MRC5 cells to EC50 for antitrypanosomal activity against Trypanosoma brucei rhodesiense; format: toxicity; conditions: read-out: Ratio EC50; procedure, shortened: as §1

SMILES | EC50 (Leishmania infantum) [µM] | EC50 (MRC5) [µM] | EC50 (Trypanosoma cruzi) [µM] | EC50 (Macrophage) [µM] | EC50 [1] [µM] | EC50 [2] [µM] | selectivity ratio [3] | selectivity ratio [4] | selectivity ratio [5] | selectivity ratio [6]
Nc1nc(N)c2ncn([C@@H]3O[C@H](CO)[C@@H](F)[C@H]3O)c2n1 | > 64 | > 64 | > 64 | > 64 | > 64 | > 64 |  |  |  | 
Nc1ncnc2c1c(-c1ccc(Cl)cc1)cn2[C@@H]1O[C@H](CO)[C@@H](F)[C@H]1O | 12.7 | 16.9 | 0.74 | 32 | 7.02 | 5.18 | 23 | 3 | 2 | 2
NC(=O)c1cn([C@@H]2O[C@H](CO)[C@@H](F)[C@H]2O)c2ncnc(N)c12 | 32.5 | 2.38 | 7.1 | 32 | 2.34 | 0.12 | < 1 | 1 | 1 | 20
Nc1nc2c(ccn2[C@@H]2O[C@H](CO)[C@@H](F)[C@H]2O)c(=O)[nH]1 | > 64 | > 64 | > 64 | > 64 | > 64 | > 64 |  |  |  | 
Nc1ncnc2c1c(Br)cn2[C@@H]1O[C@H](CO)[C@@H](F)[C@H]1O | 0.37 | 32 | 0.041 | 1.02 | 0.031 | 0.028 | 779 | 3 |  | 1150
C#Cc1cn([C@@H]2O[C@H](CO)[C@@H](F)[C@H]2O)c2ncnc(N)c12 | 0.13 | 0.16 | 0.04 | 0.13 | 0.04 | 0.02 | 4 | 1 | 4 | 7
O=C(Cn1ccnc1[N+](=O)[O-])NCc1ccccc1 [BENZNIDAZOLE] |  |  | 2.02 |  |  |  |  |  |  | 
O=c1[nH]cnc2c1c(Br)cn2[C@@H]1O[C@H](CO)[C@@H](F)[C@H]1O | > 64 | > 64 | > 64 | > 64 | > 64 | > 64 |  |  |  | 
OC[C@H]1O[C@@H](n2cc(Br)c3c(O)ncnc32)[C@H](O)[C@H]1F | > 64 | > 64 | > 64 | > 64 | 16 | 1.57 |  |  | > 4 | > 41
O=c1[nH]cnc2c1ncn2[C@@H]1O[C@H](CO)[C@@H](F)[C@H]1O | > 64 | > 64 | 4.28 | > 64 | > 64 | > 64 | > 15 |  |  | 
O=c1[nH]cnc2c1c(-c1ccccc1)cn2[C@@H]1O[C@H](CO)[C@@H](F)[C@H]1O | > 64 | > 64 | > 64 | > 64 | > 64 | > 64 |  |  |  | 
Nc1ncnc2c1c(C(F)(F)F)cn2[C@@H]1O[C@H](CO)[C@@H](F)[C@H]1O | 27.3 | 7.01 | 3.17 | 32 | 2.02 | 2.06 |  | 1 | 3 | 3
O=c1[nH]cnc2c1c(I)cn2[C@@H]1O[C@H](CO)[C@@H](F)[C@H]1O | > 64 | > 64 | > 64 | > 64 | > 64 | > 64 |  |  |  | 
CCc1cn([C@@H]2O[C@H](CO)[C@@H](F)[C@H]2O)c2ncnc(N)c12 | > 64 | 40.3 | > 64 | > 64 | 20.5 | 21.3 | < 1 |  | 2 | 2
Cc1ccc(C(=O)Nc2ccc(S(=O)(=O)O)c3cc(S(=O)(=O)O)cc(S(=O)(=O)O)c23)cc1NC(=O)c1cccc(NC(=O)Nc2cccc(C(=O)Nc3cc(C(=O)Nc4ccc(S(=O)(=O)O)c5cc(S(=O)(=O)O)cc(S(=O)(=O)O)c45)ccc3C)c2)c1 [SURAMIN] |  |  |  |  | 0.03 |  |  |  |  | 
CCCCCCCCCCCCCCCCOP(=O)([O-])OCC[N+](C)(C)C [MILTEFOSINE] | 7.47 |  |  |  |  |  |  |  |  | 
N#Cc1cn([C@@H]2O[C@H](CO)[C@@H](F)[C@H]2O)c2ncnc(N)c12 | 2.03 | 1.32 | 9.66 | 2 | 10.5 | 0.38 | < 1 | < 1 |  | 3
Nc1nc2c(ncn2[C@@H]2O[C@H](CO)[C@@H](F)[C@H]2O)c(=O)[nH]1 | 46.9 | 42 | 34.6 | > 64 | 42 | > 64 | 1 | > 1 |  | 
O=c1[nH]cnc2c1c(F)cn2[C@@H]1O[C@H](CO)[C@@H](F)[C@H]1O | > 64 | > 64 | > 64 | > 64 | > 64 | > 64 |  |  |  | 
COc1ncnc2c1c(Br)cn2[C@@H]1O[C@H](CO)[C@@H](F)[C@H]1O | > 64 | > 64 | > 64 | > 64 | 8.64 | 51.6 |  |  | 7 | 1
Nc1ncnc2c1ccn2[C@@H]1O[C@H](CO)[C@H](F)[C@H]1O | > 64 | > 64 | > 64 | > 64 | 0.04 | 0.0063 |  |  | > 1590 | > 10100
O=c1[nH]cnc2c1c(Cl)cn2[C@@H]1O[C@H](CO)[C@@H](F)[C@H]1O | > 64 | > 64 | > 64 | > 64 | > 64 | > 64 |  |  |  | 
O=c1[nH]cnc2c1ccn2[C@@H]1O[C@H](CO)[C@@H](F)[C@H]1O | > 64 | > 64 | > 64 | > 64 | > 64 | > 64 |  |  |  | 
Nc1ncnc2c1c(F)cn2[C@@H]1O[C@H](CO)[C@@H](F)[C@H]1O | 1.75 | 5.49 | 0.25 | 2 | 0.47 | 0.16 | 22 |  | 9 | 27
COc1nc(N)nc2c1c(Br)cn2[C@@H]1O[C@H](CO)[C@@H](F)[C@H]1O | > 64 | > 64 | > 64 | > 64 | > 64 | > 64 |  |  |  | 
COc1ncnc2c1ncn2[C@@H]1O[C@H](CO)[C@@H](F)[C@H]1O | > 64 | > 64 | 30.1 | > 64 | 33.5 | 35.2 | > 2 |  | 2 | 2
COc1nc(N)nc2c1ccn2[C@@H]1O[C@H](CO)[C@@H](F)[C@H]1O | > 64 | > 64 | > 64 | > 64 | > 64 | > 64 |  |  |  | 
